From ChEMBL document CHEMBL2380226, “Novel dual cyclooxygenase and lipoxygenase inhibitors targeting hyaluronan-CD44v6 pathway and inducing cytotoxicity in colon cancer cells” (Bioorg Med Chem, 2013) come the findings set out here.

Activity calls are given as the source filed them. The rule behind the calls is not given here.

Data set [1] can be described thus: Inhibition of potato 5-LOX using arachidonic acid as substrate assessed as production of hydroperoxides after 5 mins […]. Also on record: species or system Solanum tuberosum. The procedure, abridged:
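Potato 5-LOX was tested with a commercial lipoxygenase screening kit that measures hydroperoxides. Compounds were dissolved in minimal DMSO and diluted in the supplied buffer. The reaction was started with arachidonic acid and shaken for 5 min. Chromogen was added, shaken for 5 min, and absorbance read at 500 nm. Percent inhibition was taken against control, and IC50 was derived from the concentration-inhibition curve from duplicate determinations.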

For another data set, the species on record is Ovis aries. The experiment in a line: Selectivity ratio of IC50 for sheep placental COX-2 to IC50 for ram seminal vesicle COX-1. The format is tissue-based.
A short description of data set [2]: Inhibition of hyaluronan-induced CD44 antigen variant exon 6 activity in human HCA-7 cells expressing Has2 assessed as decrease in cell survival after 18 hrs by MTS assay. The format is cell-based. The following applies: HCA-7, 18 h. The procedure, abridged: (§1)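 Cells were harvested, counted and seeded at 20 × 10^3 per well. After 18 h the medium was replaced with medium containing the agents. MTS/PMS reagent was freshly prepared at 2/0.92 mg/mL in DPBS and added in excess, then incubated at 5% CO2. Absorbance was read at 490 nm at 90 min, and cell-free blank absorbance was subtracted. IC50 is the concentration giving 50% inhibition of proliferation, reported as mean ± S.D. (three replicates of 4 independent analyses).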
(Tetrazolium assays rely on reduction of a dye to a coloured formazan, in cell work by metabolically active cells.)

Data set [3] is described as follows: Cytotoxicity against human HCA-7 cells assessed as decrease in cell survival after 18 hrs by MTS assay. The format is functional, cell-based. The following applies: HCA-7, 18 h. An outline of the steps:
as §1

The nature of data set [4]: Inhibition of hyaluronan-induced CD44 antigen variant exon 6 activity in human HT-29 cells expressing Has2 assessed as decrease in cell survival after 18 hrs by MTS assay. The format is cell-based. As to conditions: HT-29, 18 h. An outline of the steps:
as §1

In data set [5] the target is T1, Prostaglandin G/H synthase 2 (Ovis aries, UniProt P79208).
T1 sequence (P79208 whole entry): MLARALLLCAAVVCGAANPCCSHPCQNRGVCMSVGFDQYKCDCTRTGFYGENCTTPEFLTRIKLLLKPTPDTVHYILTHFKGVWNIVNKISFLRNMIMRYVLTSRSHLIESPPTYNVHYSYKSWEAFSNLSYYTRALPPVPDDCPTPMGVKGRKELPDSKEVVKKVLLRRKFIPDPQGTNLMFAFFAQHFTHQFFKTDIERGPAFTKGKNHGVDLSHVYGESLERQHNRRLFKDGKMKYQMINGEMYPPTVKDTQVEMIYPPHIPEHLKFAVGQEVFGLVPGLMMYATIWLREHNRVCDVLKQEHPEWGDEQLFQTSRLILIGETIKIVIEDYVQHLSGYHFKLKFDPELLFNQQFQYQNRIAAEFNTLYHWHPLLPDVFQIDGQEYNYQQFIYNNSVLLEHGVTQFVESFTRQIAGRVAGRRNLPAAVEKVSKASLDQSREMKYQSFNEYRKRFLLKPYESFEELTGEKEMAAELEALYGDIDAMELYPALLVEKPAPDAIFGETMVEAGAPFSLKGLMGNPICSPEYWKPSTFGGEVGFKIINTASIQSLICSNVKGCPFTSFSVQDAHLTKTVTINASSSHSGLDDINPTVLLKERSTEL
The experiment in a line: Inhibition of sheep placental COX-2 using arachidonic acid as substrate assessed as production of PGF2alpha by enzyme immunoassay in presence of stannous chloride. The procedure, abridged: (§2)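 PGH2 formed by the enzyme is reduced with stannous chloride to PGF, which is quantified by competitive EIA. PGs compete with a PG-acetylcholinesterase tracer for PG antiserum, and the complex is captured on an anti-rabbit antibody-coated well. Ellman's reagent is developed and absorbance is read at 405 nm. Percent inhibition is taken against control incubations, and IC50 comes from the concentration-inhibition curve.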

For data set [6], the system named is HT-29. The experiment in a line: Inhibition of hyaluronan-induced CD44 antigen variant exon 6 activity in human HT29 cells assessed as decrease in 5-LOX expression at 10 uM. The format is cell-based.
Data set [7] in a line: Cytotoxicity against mouse APC10.1 cells assessed as decrease in cell survival after 18 hrs by MTS assay. The format is functional, cell-based. An outline of the steps:
as §1

In data set [8] the test system is HT-29. The experiment in a line: Inhibition of hyaluronan-induced CD44 antigen variant exon 6 activity in human HT29 cells assessed as decrease in COX-2 expression at 10 uM. The format is cell-based.
Data set [9] concerns HT-29. The experiment in a line: Cytotoxicity against human HT-29 cells assessed as decrease in cell survival after 18 hrs by MTS assay. The following applies: HT-29, 18 h. The format is functional, cell-based. The procedure, abridged:
as §1

Data set [10] can be described thus: Inhibition of hyaluronan-induced CD44 antigen variant exon 6 activity in mouse APC10.1 cells expressing Has2 assessed as decrease in cell survival after 18 hrs by MTS assay. The format is cell-based. The procedure, abridged: as §1
The subject of data set [11] is HCA-7. The experiment in a line: Cytotoxicity against human HCA-7 cells assessed as growth inhibition after 18 hrs by MTS assay. The format is functional, cell-based. The procedure, abridged: as §1
Data set [12] concerns the target T2, Prostaglandin G/H synthase 1 (Ovis aries, UniProt P05979).
T2 sequence (P05979 whole entry): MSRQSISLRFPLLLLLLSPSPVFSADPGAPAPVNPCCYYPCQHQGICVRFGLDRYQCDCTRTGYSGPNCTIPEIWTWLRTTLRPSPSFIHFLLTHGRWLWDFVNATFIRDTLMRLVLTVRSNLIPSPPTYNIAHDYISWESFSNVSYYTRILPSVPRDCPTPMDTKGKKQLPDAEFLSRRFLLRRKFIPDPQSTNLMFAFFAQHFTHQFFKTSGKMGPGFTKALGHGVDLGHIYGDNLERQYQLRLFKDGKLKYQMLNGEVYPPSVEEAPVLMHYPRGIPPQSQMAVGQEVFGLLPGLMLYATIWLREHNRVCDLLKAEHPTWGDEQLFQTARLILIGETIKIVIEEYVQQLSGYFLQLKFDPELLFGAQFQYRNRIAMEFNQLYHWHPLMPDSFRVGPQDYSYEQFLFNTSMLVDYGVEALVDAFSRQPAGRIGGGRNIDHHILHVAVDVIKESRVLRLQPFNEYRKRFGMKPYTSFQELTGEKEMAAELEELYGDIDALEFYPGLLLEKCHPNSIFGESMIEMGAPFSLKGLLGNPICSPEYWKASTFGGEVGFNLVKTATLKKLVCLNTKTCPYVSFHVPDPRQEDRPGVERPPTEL
The experiment in a line: Inhibition of ram seminal vesicle COX-1 using arachidonic acid as substrate assessed as production of PGF2alpha by enzyme immunoassay in presence of stannous chloride. The procedure, abridged:
as §2

The test system of data set [13] is HT-29. The experiment in a line: Cytotoxicity against human HT-29 cells assessed as growth inhibition after 18 hrs by MTS assay. The format is functional, cell-based. An outline of the steps:
as §1

The species entered for data set [14] is Mus musculus. In words: Inhibition of hyaluronan-induced CD44 antigen variant exon 6 activity in mouse APC10.1 cells assessed as cell growth inhibition after 18 hrs by MTS assay. The format is cell-based. The procedure, abridged: as §1
Data set [15] concerns HCA-7. In words: Cytotoxicity against human HCA-7 cells assessed as growth inhibition at 2 to 50 uM after 24 hrs by MTT assay. The format is functional, cell-based. The procedure, abridged:
(§3)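 Cells were treated for 24 h at four concentrations in triplicate. MTT (stock 5 mg/ml in PBS, pH 7.2, filtered) was then added and incubated for 4 h at 37°C. Formazan was solubilized with 10% SDS in 0.01 N HCl, and absorbance was read at 570 nm to give viability.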

In data set [16] the test system is HT-29. In words: Cytotoxicity against human HT-29 cells assessed as growth inhibition at 2 to 50 uM after 24 hrs by MTT assay. The format is functional, cell-based. An outline of the steps: as §3
The species entered for data set [17] is Mus musculus. The experiment in a line: Cytotoxicity against mouse APC10.1 cells expressing COX and LOX assessed as growth inhibition at 2 to 50 uM after 24 hrs by MTT assay. The format is functional, cell-based. An outline of the steps:
as §3

A short description of data set [18]: Cytotoxicity against rat IEC-6 cells assessed as growth inhibition at 2 to 50 uM after 24 hrs by MTT assay. The format is cell-based. The following applies: iec-6, 24 h. The procedure, abridged: as §3
The species entered for data set [19] is Mus musculus. The experiment in a line: Inhibition of hyaluronan-induced CD44 antigen variant exon 6 activity in mouse APC10.1 cells assessed as cell growth inhibition at 2 to 50 uM after 24 hrs by MTT assay. The format is cell-based. An outline of the steps: as §3

In general, IC50 refers to the concentration that inhibits the measured activity by half. Take `CC(C)(C)c1cc(/C=C2\SC(=N)NC2=O)cc(C(C)(C)C)c1O` [DARBUFELONE]: the IC50 in data set [1] was 0.77 µM. Further, in the data set filed under Ovis aries, the Ratio IC50 is 0.014.
On to `CC(C)(C)C1=CC(=NNC(=O)c2ccncc2)C=C(C(C)(C)C)C1=O`, for which the IC50 amounted to 38.6 µM in data set [2]; 12 µM in [3]; 5.4 µM in [4]; 20 µM in [1]; 7.6 µM in data set [5]; 8.9 µM in data set [7]. The IC50 in the data set on HT-29 [9] turned out to be 15.2 µM; in [10], 18.3 µM; in [12], 55.7 µM. Also, the inhibition entry in the data set with HT-29 [6] and in the data set on HT-29 [8] was “Active” throughout. In the data set listed under Ovis aries, the Ratio IC50 worked out at 0.14. For the same compound, the “growth inhibition (GI)” value in the data set on HCA-7 [11], in the data set on HT-29 [13] and in the data set listed under Mus musculus [14] was “Dose-dependent effect” in each case.
On to `CC(C)(C)C1=CC(=NNC(=O)c2ccccc2)C=C(C(C)(C)C)C1=O`, for which the IC50 in [2] amounted to 26.4 µM; in [3], 12.5 µM; in data set [4], 38.5 µM; in [1], 5.1 µM; in data set [5], 9.5 µM; in data set [7] it was 20 µM. Also, the values for the IC50 (in the data set with HT-29 [9]; in [10]; in data set [12]) were 15 µM, 31 µM and 14 µM, respectively. Besides, the inhibition result in the data set on HT-29 [6] and in the data set with HT-29 [8] was “Active” throughout. In the data set listed under Ovis aries, the Ratio IC50 is 0.68. Further, the “growth inhibition (GI)” value in the data set with HCA-7 [11], in the data set with HT-29 [13] and in the data set filed under Mus musculus [14] was “Dose-dependent effect” in each case.
`CC(C)(C)c1cc(/C=C2\SC(N)=NC2=O)cc(C(C)(C)C)c1O` [DARBUFELONE]: the IC50 stood at 0.48 µM in data set [5] and 35 µM in [12].
Consider `Cc1ccc(-c2cc(C(F)(F)F)nn2-c2ccc(S(N)(=O)=O)cc2)cc1` [CELECOXIB], for which the IC50 in [2] stood at 17.5 µM; in [3], 2 µM; in [4] it was 18.3 µM; in [7], 4.2 µM; with HT-29 [9], 3 µM; in [10] it was 6 µM. Also, the inhibition entry in the data set on HT-29 [6] and in the data set on HT-29 [8] was “Active” each time. Moreover, the “growth inhibition (GI)” value in the data set on HCA-7 [11], with HT-29 [13] and in the data set listed under Mus musculus [14] was “Dose-dependent effect” each time.
Turning to `CC(C)(C)C1=CC(=NNC(=O)c2cccnc2)C=C(C(C)(C)C)C1=O`, the “growth inhibition (GI)” value in the data set on HCA-7 [15], with HT-29 [16], in the data set filed under Mus musculus [17] and in the data set listed under Mus musculus [19] was “Active” throughout. Also, the IC50 in data set [2] was 34.5 µM; in data set [3] it was 6.5 µM; in data set [4], 28.6 µM; in [5], 9.3 µM; in [7], 7.5 µM; in the data set on HT-29 [9], 11 µM. In addition, the figures for the IC50 in [10] and in [12] were 12.2 µM and 48.6 µM, respectively. Further, the inhibition entry in the data set with HT-29 [6] and in the data set on HT-29 [8] was “Active” each time. Besides, the Activity entry in [18] is on record as “Non-toxic”. Moreover, the Ratio IC50 in the data set listed under Ovis aries was 0.19. For the same compound, the “growth inhibition (GI)” value with HCA-7 [11], in the data set with HT-29 [13] and in the data set filed under Mus musculus [14] was “Dose-dependent effect” in each case.
